Broadly, the inhibition is the drop in the measured response relative to a control, in per cent.

Results on 14 compounds are retold here after PubChem BioAssay.

Active and inactive are the calls of the source.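 How the source made its calls, unless noted: active means visual image review flags a hit and inhibition of aggregation exceeds 20%; inconclusive means visual hit but inhibition at or below 20%; inactive means no hit on visual image review.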

Experiment [1] is described as follows: inhibitors of TNFa-induced NFkB p65 translocation, primary screen, imaging, HUVEC, MLSMR starter and 10KST1 sets (AID 438;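 active means inhibition above 20% together with a positive visual image hit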;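 further: compound added about 3h40 before a 20 min TNFalpha stimulation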;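 on inhibition: signal is the nuclear over cytoplasmic p65 intensity ratio per well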). To be noted: HUVEC TNFa-induced p65 nuclear translocation; cell count: measured here: nuclei count (cytotoxicity indicator), at 2.08 µM; inhibition: at 2 µM, stronger effect = higher value, 0% TNFa-plus-vehicle, 100% no-TNFa wells.
A short description of experiment [2]: inhibitors of mutant huntingtin aggregation, primary screen, imaging, exon1htt(103Q)mCFP cells, high-content imaging (AID 483).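 Further: compound exposure lasted 3 days before fixation.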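 On nuclei count: percent of the per-plate median nuclei count of sample wells.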 To be noted: exon1htt(103Q)mCFP cell line, aggregate imaging, at 2 µM; inhibition of aggregation: stronger effect = higher value; nuclei count: measured here: cell count, toxicity.
Experiment [3] can be described thus: inhibitors of E-selectin induction by TNFa, primary screen, imaging, HUVEC, immunofluorescence, MLSMR starter and 10KST1 sets (AID 487;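 active means visually confirmed hit in the image check and inhibition above 20%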;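 on inhibition: signal is fraction of cell area covered by stained E-selectin grains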;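 on nuclei count: 100% = median nuclei count of all wells on the same plate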). To be noted: HUVEC TNFalpha-induced E-selectin immunofluorescence imaging, at 2 µM; inhibition: stronger effect = higher value; nuclei count: measured here: cell number, toxicity.
The target of experiment [4] is Voltage-gated potassium channel subunit beta-2 (Rattus norvegicus) (UniProt P62483). The experiment in a line: KvBeta enzyme negative modulators, primary screen, biochemical, NADPH fluorescence (AID 622;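 active means fluorescence slope higher than the sample average by over 3 SD, cut at about -0.22 in these data, passing the limit was not always enough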;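 further: slope of raw intensity against log time taken from 70 to 1610 s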). To be noted: recombinant KvBeta, 4-cyanobenzaldehyde reduction, at 10 µM, stronger effect = higher value.
Sequence of Voltage-gated potassium channel subunit beta-2 (Rattus norvegicus) (P62483 whole entry, looked up): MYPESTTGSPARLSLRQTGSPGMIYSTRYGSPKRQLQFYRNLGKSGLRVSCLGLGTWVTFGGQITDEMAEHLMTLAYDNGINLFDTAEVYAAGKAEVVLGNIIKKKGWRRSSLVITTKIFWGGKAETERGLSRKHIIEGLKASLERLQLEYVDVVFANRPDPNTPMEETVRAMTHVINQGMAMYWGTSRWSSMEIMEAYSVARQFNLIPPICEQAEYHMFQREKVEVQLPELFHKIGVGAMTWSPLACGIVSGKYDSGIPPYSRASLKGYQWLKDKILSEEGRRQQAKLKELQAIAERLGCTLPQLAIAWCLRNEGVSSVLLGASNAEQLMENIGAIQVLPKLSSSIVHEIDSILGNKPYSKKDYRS
Experiment [5] has the same target. The experiment in a line: KvBeta positive modulators, primary screen, biochemical, NADPH fluorescence (AID 623;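 active means NADPH fluorescence slope more negative than the mean of all samples by about 3 SD, 99.7% confidence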;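 further: fluorescence intensity change per second fitted from 20 to 320 s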). To be noted: Recombinant KvBeta, NADPH fluorescence decrease slope, 10 min; at 10 µM; stronger effect = lower value.
The target in experiment [6] is Muscarinic acetylcholine receptor M4 (Homo sapiens) (UniProt P08173). The experiment in a line: compounds altering M4/GIRK thallium flux, either direction, primary screen, M4 allosteric agonist project, cell-based, HEK293 M4/GIRK, BTC-AM (AID 625;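 active means fluorescence slope after compound addition differing from the mean of all tested samples at 99.7% confidence, mostly higher but some lower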;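 further: thallium influx through GIRK channels coupled to M4 in HEK293 cells with BTC-AM dye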). To be noted: at 10 µM, actives lie on both sides. The procedure, abridged:
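assay system = HEK293 cells with M4 receptor and GIRK channels | medium = pH 7.3 thallium assay buffer | doses = 10 µM final, single point | timing = cells overnight at 37 °C, BTC-AM loading 1 h, reads 2 min total | signal = BTC-AM fluorescence, 1 Hz kinetic reads | read-out = post-addition slope, 15–24 s, of baseline-normalized fluorescence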

A short description of experiment [7]: inhibitors of Sendai virus-induced IRF3 signaling, primary screen, TLR/RLR signaling modifier project, cell-based, Sendai virus stimulus, luciferase, 10K MLSCN set (AID 602276;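 active means inhibition at or above 50% at 10 µM; inactive means inhibition below 50%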;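 further: firefly luciferase from ISG56 promoter only with Renilla not read in this screen; 0% = Sendai virus plus DMSO and 100% = medium plus DMSO without virus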). To be noted: HEK293 RL24 IRF3 luciferase reporter, at 10 µM, stronger effect = higher value.
Experiment [8] in a line: inhibitors of poly I:C-induced TLR3 signaling, primary screen, cell-based, poly I:C stimulus, luciferase, 10K MLSCN set (AID 602277;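 active means inhibition of the reporter signal at or above 50%; inactive means inhibition below 50%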). To be noted: HEK293-TLR3 RL24 IRF3 luciferase reporter, at 10 µM, stronger effect = higher value. (Reporter assays use an easily measured gene product as a stand-in for the process of interest.)

Sequence of Muscarinic acetylcholine receptor M4 (Homo sapiens) (P08173 whole entry, looked up): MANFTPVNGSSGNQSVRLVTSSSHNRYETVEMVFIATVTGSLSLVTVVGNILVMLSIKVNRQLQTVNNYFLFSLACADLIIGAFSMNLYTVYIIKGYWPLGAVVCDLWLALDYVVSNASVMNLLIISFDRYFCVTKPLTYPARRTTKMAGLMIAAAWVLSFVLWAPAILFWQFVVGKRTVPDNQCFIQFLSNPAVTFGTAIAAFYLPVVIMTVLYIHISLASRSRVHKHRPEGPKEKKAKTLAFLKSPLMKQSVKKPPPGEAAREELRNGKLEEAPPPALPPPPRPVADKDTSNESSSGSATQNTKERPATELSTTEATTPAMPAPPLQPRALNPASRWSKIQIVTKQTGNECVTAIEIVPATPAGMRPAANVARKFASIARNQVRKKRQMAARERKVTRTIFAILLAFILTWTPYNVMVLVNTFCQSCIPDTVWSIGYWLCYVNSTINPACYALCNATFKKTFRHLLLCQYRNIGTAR

Consider `CC(C)(C)SCCNC(=O)COc1ccccc1`, for which, in experiment [1], the cell count is 368. Also, the inhibition in experiment [1] is -2.3% (inactive); in experiment [3] it was -16.9% (inactive); in experiment [7], 1.01% (inactive); in experiment [8], -18% (inactive). In addition, the inhibition of aggregation in experiment [2] was 16.8% (inactive). The nuclei count in experiment [2] was 91.5%; in experiment [3], 110%. In addition, the fluorescence slope in experiment [4] was -0.32 (inactive); in experiment [6], 0.00624 (inactive). In addition, the NADPH fluorescence slope in experiment [5] was -4.6e-05 (inactive).

For the compound `Cc1nc2ccccn2c1/C(O)=C1\C(=O)C(=O)N(CCN2CCOCC2)C1c1cccs1` (centres undefined), the cell count in experiment [1] was determined as 318. Besides, the inhibition was 0.2% (inactive) in experiment [1], -41.3% (inactive) in experiment [3], -0.701% (inactive) in experiment [7] and 7.4% (inactive) in experiment [8]. Also, the inhibition of aggregation in experiment [2] was 0.3% (inactive). Also, the nuclei count in experiment [2] is 99.6%; in experiment [3], 116%. Further, the fluorescence slope in experiment [4] was -0.301 (inactive); in experiment [6] it was 0.00659 (inactive). In addition, the NADPH fluorescence slope in experiment [5] is -1.7e-05 (inactive).

`O=C(CN1CCN(c2ncc(C(F)(F)F)cc2Cl)CC1)Nc1ccc2c(c1)OCO2`: in experiment [1], the cell count is 407. For the same compound, the inhibition in experiment [1] was -5.7% (inactive); in experiment [3], -11.6% (inactive); in experiment [7] it was 7.72% (inactive); in experiment [8], 11.6% (inactive). Moreover, the inhibition of aggregation in experiment [2] was 4.8% (inactive). The values for the nuclei count in experiment [2] and in experiment [3] were 106% and 104%, respectively. Besides, the fluorescence slope in experiment [4] is -0.559 (inactive); in experiment [6], 0.00584 (inactive). Moreover, the NADPH fluorescence slope in experiment [5] is -4.3e-05 (inactive).

With `Cc1nc(SCC#N)c2c(C)c(C)sc2n1`, in experiment [1], the cell count came to 818. In addition, the inhibition is -4.3% (inactive) in experiment [1], -84.3% (inactive) in experiment [3], 10.7% (inactive) in experiment [7] and -9.75% (inactive) in experiment [8]. In addition, the inhibition of aggregation in experiment [2] is -3.4% (inactive). The nuclei count in experiment [2] is 101%; in experiment [3], 118%. The fluorescence slope was -0.551 (inactive) in experiment [4] and 0.00593 (inactive) in experiment [6]. Moreover, in experiment [5], the NADPH fluorescence slope is -2.7e-05 (inactive).

Turning to `CCc1cc2c(NCCC(=O)O)ncnc2s1`, the cell count in experiment [1] amounted to 507. For the same compound, the inhibition is 15.8% (inactive) in experiment [1], 13.4% (inactive) in experiment [3], 12.3% (inactive) in experiment [7] and 17.4% (inactive) in experiment [8]. In addition, the inhibition of aggregation in experiment [2] was 4.4% (inactive). In addition, the results for the nuclei count in experiment [2] and in experiment [3] were 103% and 110%, respectively. In addition, the fluorescence slope in experiment [4] is -0.562 (inactive); in experiment [6], 0.00669 (inactive). For the same compound, in experiment [5], the NADPH fluorescence slope is 1.3e-05 (inactive).

`Cc1occc1C(=O)Nc1cccc2ccccc12`: in experiment [1], the cell count amounted to 670. Also, the inhibition in experiment [1] was 5.2% (inactive); in experiment [3], -185% (inactive); in experiment [7], -27.7% (inactive); in experiment [8], -86.3% (inactive). Also, the inhibition of aggregation in experiment [2] was 16.6% (inactive). Further, the nuclei count was 97.2% in experiment [2] and 100% in experiment [3]. Further, the fluorescence slope in experiment [4] was -0.546 (inactive); in experiment [6], 0.00507 (inactive). The NADPH fluorescence slope in experiment [5] is 7.3e-06 (inactive).

In the case of `CCOc1ccc(C(CC(=O)O)NC(=O)c2ccco2)cc1OC` (centres undefined), the cell count in experiment [1] came out at 562. For the same compound, the inhibition in experiment [1] is 1.8% (inactive); in experiment [3], 22.7% (inactive); in experiment [7] it was 9.42% (inactive); in experiment [8], 29.4% (inactive). Moreover, the inhibition of aggregation in experiment [2] was -9.7% (inactive). In addition, the figures for the nuclei count in experiment [2] and in experiment [3] were 113% and 106%, respectively. In addition, the results for the fluorescence slope in experiment [4] and in experiment [6] were -0.35 (inactive) and 0.00565 (inactive), respectively. Also, in experiment [5], the NADPH fluorescence slope was -3.7e-05 (inactive).

As for `CCN1C(=O)OC2(CCCCC2)C1(C)O` (centres undefined), in experiment [1], the cell count came to 429. The inhibition in experiment [1] was 0% (inactive); in experiment [3] it was 9.3% (inactive); in experiment [7] it was 4.15% (inactive); in experiment [8], 8.64% (inactive). The inhibition of aggregation in experiment [2] is -3.6% (inactive). Besides, the nuclei count in experiment [2] stood at 114%; in experiment [3] it was 106%. The fluorescence slope in experiment [4] was -0.566 (inactive); in experiment [6] it was 0.00575 (inactive). Further, the NADPH fluorescence slope in experiment [5] is 2.7e-05 (inactive).

On to `Cc1ccc(-c2ccc(/C=N/n3cnnc3)o2)cc1Cl`, for which the cell count in experiment [1] turned out to be 432. Further, the inhibition in experiment [1] is -1.5% (inactive); in experiment [3], 10.4% (inactive); in experiment [7] it was 3.11% (inactive); in experiment [8] it was -7.7% (inactive). For the same compound, in experiment [2], the inhibition of aggregation is 2.7% (inactive). Further, the nuclei count amounted to 85.3% in experiment [2] and 110% in experiment [3]. For the same compound, the values for the fluorescence slope in experiment [4] and in experiment [6] were -0.555 (inactive) and 0.00662 (inactive), respectively. Further, the NADPH fluorescence slope in experiment [5] is -1.9e-05 (inactive).

As to `COc1ccc2cnn(-c3ccccc3)c(=O)c2c1OC`, the cell count in experiment [1] amounted to 342. Moreover, the inhibition in experiment [1] was -1.2% (inactive); in experiment [3], 35.5% (inactive); in experiment [7] it was -4.11% (inactive); in experiment [8] it was -25.4% (inactive). In addition, in experiment [2], the inhibition of aggregation is -8.5% (inactive). Besides, the nuclei count was 107% in experiment [2] and 109% in experiment [3]. Further, the results for the fluorescence slope in experiment [4] and in experiment [6] were -0.549 (inactive) and 0.00377 (inactive), respectively. Besides, the NADPH fluorescence slope in experiment [5] was -7.6e-05 (inactive).

Consider `COc1cccc(CNc2cccc3cccnc23)c1O`, for which the cell count in experiment [1] turned out to be 477. The inhibition in experiment [1] is 5% (inactive); in experiment [3], -165% (inactive); in experiment [7], 13% (inactive); in experiment [8], 8.77% (inactive). Further, the inhibition of aggregation in experiment [2] was 19.2% (inactive). For the same compound, the nuclei count in experiment [2] is 79.7%; in experiment [3], 122%. The fluorescence slope in experiment [4] was -0.564 (inactive); in experiment [6], 0.00309 (inactive). For the same compound, the NADPH fluorescence slope in experiment [5] was -7.6e-05 (inactive).

Turning to `COc1ccc(CCNC(=O)C2CCN(Cc3nc(-c4cccc(Cl)c4)oc3C)CC2)cc1OC`, in experiment [1], the cell count was 400. Also, the inhibition is 6% (inactive) in experiment [1], -12.2% (inactive) in experiment [3], 6.77% (inactive) in experiment [7] and -17.9% (inactive) in experiment [8]. Besides, the inhibition of aggregation in experiment [2] was 17.8% (inactive). Also, the figures for the nuclei count in experiment [2] and in experiment [3] were 94.3% and 86.6%, respectively. Also, the figures for the fluorescence slope in experiment [4] and in experiment [6] were -0.584 (inactive) and 0.00471 (inactive), respectively. The NADPH fluorescence slope in experiment [5] is -1.7e-05 (inactive).

As for `Cc1ccc(Nc2nnns2)cc1C`, in experiment [1], the cell count came out at 758. The inhibition in experiment [1] is 5% (inactive); in experiment [3] it was -52.7% (inactive); in experiment [7], 6.92% (inactive); in experiment [8], 7.21% (inactive). For the same compound, in experiment [2], the inhibition of aggregation is -5% (inactive). For the same compound, the results for the nuclei count in experiment [2] and in experiment [3] were 105% and 116%, respectively. For the same compound, the fluorescence slope in experiment [4] is -0.58 (inactive); in experiment [6], 0.00717 (inactive). Besides, the NADPH fluorescence slope in experiment [5] is 1.4e-05 (inactive).

As for `Cc1cccn2cc(-c3ccccc3)nc12`, the cell count in experiment [1] stood at 394. Moreover, the inhibition is 1.7% (inactive) in experiment [1], -36.2% (inactive) in experiment [3], 2.94% (inactive) in experiment [7] and -39.3% (inactive) in experiment [8]. In experiment [2], the inhibition of aggregation is -5.2% (inactive). Further, the nuclei count was determined as 103% in experiment [2] and 89.3% in experiment [3]. Moreover, the fluorescence slope is -0.557 (inactive) in experiment [4] and 0.00519 (inactive) in experiment [6]. Besides, in experiment [5], the NADPH fluorescence slope was -1.4e-05 (inactive).
